{"source": "paper PMC3152616", "about": "(Peptides, 2011)", "key": {"NCI-H1299-BRS-3 cells": {"tested_on": "NCI-H1299-BRS-3 cells", "test": "Clonogenic assay", "type": "cell-based, human", "conditions": "for Colony number: addition 10 nM, mean ± S.D., no addition 40 ± 6; for Effect on NCI-H1299-BRS-3 cellular proliferation: unpublished"}, "BB2R": {"tested_on": "BB2R", "conditions": "cited from earlier work"}, "[1]": {"tested_on": "EGFR tyrosine phosphorylation", "test": "EGFR tyrosine phosphorylation", "type": "cell-based, human"}, "Balb/3T3-BRS-3 cells": {"tested_on": "Balb/3T3-BRS-3 cells", "test": "MTT proliferation assay", "type": "cell-based"}, "Balb/3T3 cells": {"tested_on": "Balb/3T3 cells", "test": "MTT proliferation assay, control cells", "type": "cell-based", "conditions": "30 μg/ml, 16 hours, mean ± S.E.", "outline": "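Parental Balb/3T3 cells lacking BRS-3 were maintained in DMEM with 10% FBS. They were seeded at 10⁴/well in serum-free SIT medium (RPMI-1640 with selenite, insulin and transferrin) and exposed for 16 h to test compound at 10 nM or 30 μg/ml. MTT was then added for 3 h, formazan was dissolved in DMSO, and OD was read at 570 nm. Growth is given as % of control, mean ± S.E.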"}, "BRS-3 [2]": {"biological_target": "T1, BRS-3 (Homo sapiens, UniProt P32247)", "T1 sequence (P32247 1-399)": "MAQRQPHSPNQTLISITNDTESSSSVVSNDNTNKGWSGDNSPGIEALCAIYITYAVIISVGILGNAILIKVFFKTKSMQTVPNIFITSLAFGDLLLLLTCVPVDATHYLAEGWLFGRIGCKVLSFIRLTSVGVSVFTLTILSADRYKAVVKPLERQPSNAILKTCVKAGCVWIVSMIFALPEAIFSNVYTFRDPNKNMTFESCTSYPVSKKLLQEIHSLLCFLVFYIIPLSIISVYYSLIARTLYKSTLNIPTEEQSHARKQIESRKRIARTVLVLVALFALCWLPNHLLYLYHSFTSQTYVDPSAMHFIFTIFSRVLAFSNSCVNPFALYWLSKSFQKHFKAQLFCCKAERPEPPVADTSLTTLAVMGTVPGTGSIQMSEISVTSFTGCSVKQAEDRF", "test": "Inhibition of specific 125I-BA1 binding to NCI-H1299-BRS-3 cells"}, "[3]": {"tested_on": "ERK tyrosine phosphorylation", "test": "ERK tyrosine phosphorylation", "type": "cell-based, human", "conditions": "concentration not given"}, "BRS-3 [4]": {"biological_target": "T1, BRS-3", "conditions": "cited from earlier work"}, "BB1R": {"tested_on": "BB1R", "conditions": "read-out: IC50, binding to BB1R; transfected Balb 3T3 cells; cited from earlier work"}, "[5]": {"conditions": "concentration not given, data not shown / unpublished"}, "[6]": {"conditions": "read-out: IC50, binding to BRS-3, transfected Balb 3T3 cells"}, "[7]": {"conditions": "read-out: IC50, binding to BB2R, transfected Balb 3T3 cells"}}, "note": "Read-outs that look alike come from different tables or passages of the source. Marks after values point to notes of the source that are not given here. Numbered stars: 1 amine (or outer) side, 2 acyl side, 3 side chain; on linkers, the order of the positions; unused ones are H or OH. Square brackets hold non-standard residues; d marks the D form. Peptide text beside a SMILES is read from it. * marks the point of attachment. dProψ(CH2NH)PheNH2 = NC(=O)[C@H](Cc1ccccc1)NC[C@H]1CCCN1*; X1 = O=C(C[C@@H](N[*:1])c1ccc(Cl)cc1)[*:2]; Hydrocinnamoyl = O=C(CCc1ccccc1)*; NHPhenethyl = c1ccc(CCN*)cc1; Nle = CCCC[C@H](N)C(=O)O; PhAc = O=C(Cc1ccccc1)*"}
{"compound": "CSCC[C@H](NC(=O)[C@H](CC(C)C)NC(=O)[C@H](Cc1c[nH]cn1)NC(=O)CNC(=O)[C@@H](NC(=O)[C@H](C)NC(=O)[C@H](Cc1c[nH]c2ccccc12)NC(=O)[C@H](Cc1c[nH]cn1)NC(=O)[C@H](CC(N)=O)NC(=O)CNC(=O)[C@H](CCCNC(=N)N)NC(=O)[C@@H]1CCCN1C(=O)[C@H](Cc1ccc(O)cc1)NC(=O)[C@H](CCSC)NC(=O)[C@H](CCCCN)NC(=O)[C@@H](NC(=O)[C@H](CC(C)C)NC(=O)[C@@H](NC(=O)[C@@H](NC(=O)CNC(=O)CNC(=O)CNC(=O)[C@H](C)NC(=O)[C@@H]1CCCN1C(=O)[C@H](CC(C)C)NC(=O)[C@@H]1CCCN1C(=O)[C@@H](N)C(C)C)[C@@H](C)O)C(C)C)[C@@H](C)O)C(C)C)C(N)=O", "note": "[GRP, gastrin releasing peptide]", "values": [{"measurement": "Colony number", "setting": "NCI-H1299-BRS-3 cells", "value": "41 ± 5^aa"}]}
{"compound": "Ac-Phe-Trp-Ala-His(γBzl)-Nip-Gly-Arg-NH2", "values": [{"measurement": "IC50", "setting": "BB2R; read-out: IC50, BB2R, ref 2, 28", "value": "> 10", "unit": "µM"}, {"measurement": "IC50", "setting": "BB2R; read-out: IC50, BB2R, ref 26, 27", "value": 2.8, "unit": "µM"}]}
{"compound": "CC(C)(C)n1nc(-c2ccc(Cl)cc2)c2c(N)ncnc21", "note": "[PP2]", "values": [{"measurement": "Inhibition of the increase in EGFR tyrosine phosphorylation caused by BA1", "setting": "[1]; 10 μM, 100 nM BA1", "value": "inhibited"}]}
{"compound": "c1ccc2c(c1)[I+]c1ccccc1-2", "note": "[DPI, diphenylene iodonium]", "values": [{"measurement": "Inhibition of the increase in EGFR tyrosine phosphorylation caused by BA1", "setting": "[1]; 15 μM, 100 nM BA1", "value": "inhibited"}]}
{"compound": "CC(=O)N[C@@H](CS)C(=O)O", "note": "[N-acetylcysteine]", "values": [{"measurement": "Inhibition of the increase in EGFR tyrosine phosphorylation caused by BA1", "setting": "[1]; 5 mM, 100 nM BA1", "value": "reversed"}]}
{"compound": "COc1cc2ncnc(Nc3ccc(F)c(Cl)c3)c2cc1OCCCN1CCOCC1", "note": "[Gefitinib, gefitinib]", "values": [{"measurement": "Effect on colony number", "setting": "NCI-H1299-BRS-3 cells; gefitinib dose-response, exogenous BA1 not added, Fig. 1B", "value": "reduced colony number in a dose-dependent manner"}, {"measurement": "% Growth Balb/3T3-BRS-3", "setting": "Balb/3T3-BRS-3 cells; 30 μg/ml, 16 hours, MTT, mean ± S.E.", "value": "41 ± 6", "unit": "%"}, {"measurement": "% Growth Balb/3T3", "setting": "Balb/3T3 cells", "value": "31 ± 4", "unit": "%"}, {"measurement": "IC50", "setting": "BRS-3 [2]", "value": "> 2", "unit": "µM"}]}
{"compound": "O=S(=O)(O)c1cc(O)c(O)c(S(=O)(=O)O)c1", "note": "[Tiron]", "values": [{"measurement": "Inhibition of the increase in EGFR tyrosine phosphorylation caused by BA1", "setting": "[1]; 5 mM, 100 nM BA1", "value": "reversed"}]}
{"compound": "COc1cccc(-c2cc(=O)c3ccccc3o2)c1N", "note": "[PD98059]", "values": [{"measurement": "Inhibition of the increase in EGFR tyrosine phosphorylation caused by BA1", "setting": "[1]; [5]", "value": "no effect"}, {"measurement": "Effect on growth", "setting": "Balb/3T3-BRS-3 cells; 10 μM, all cells tested, preliminary unpublished data", "value": "little effect"}, {"measurement": "Inhibition of BA1-induced ERK tyrosine phosphorylation", "setting": "[3]", "value": "reversed"}]}
{"compound": "CSCC[C@H](NC(=O)[C@H](Cc1ccccc1)NC(=O)[C@H](Cc1c[nH]cn1)NC(=O)CNC(=O)[C@@H](NC(=O)[C@H](C)NC(=O)[C@H](Cc1c[nH]c2ccccc12)NC(=O)[C@H](CC(C)C)NC(=O)[C@H](CC(N)=O)NC(=O)CN)[C@@H](C)O)C(N)=O", "note": "[NMB, neuromedin B]", "values": [{"measurement": "Colony number", "setting": "NCI-H1299-BRS-3 cells", "value": "46 ± 5^a"}, {"measurement": "IC50", "setting": "BRS-3 [2]", "value": "> 2", "unit": "µM"}]}
{"compound": "COc1cc2ncnc(Nc3cccc(Cl)c3)c2cc1OC", "note": "[AG1478]", "values": [{"measurement": "Inhibition of the increase in EGFR tyrosine phosphorylation caused by BA1", "setting": "[1]; [5]", "value": "blocked"}, {"measurement": "Inhibition of BA1-induced ERK tyrosine phosphorylation", "setting": "[3]", "value": "blocked"}]}
{"compound": "C[C@H](NC(=O)Cc1ccccc1)C(=O)N[C@H](Cc1c[nH]c2ccccc12)C(=O)NCCc1ccccc1", "note": "[16a] (PhAc-Ala-[dW]-NHPhenethyl)", "values": [{"measurement": "IC50", "setting": "BRS-3 [4]; read-out: IC50, binding to human BRS-3", "value": 3.16, "unit": "µM"}]}
{"compound": "C[C@@](Cc1c[nH]c2ccccc12)(NC(=O)Nc1ccc([N+](=O)[O-])cc1)C(=O)NCC1(c2ccccn2)CCCCC1", "note": "[PD168368]", "values": [{"measurement": "Effect on NCI-H1299-BRS-3 cellular proliferation", "setting": "NCI-H1299-BRS-3 cells", "value": "little effect"}, {"measurement": "IC50", "setting": "BB1R", "value": 0.0005, "unit": "µM"}, {"measurement": "IC50", "setting": "BRS-3 [4]; [6]", "value": "> 10", "unit": "µM"}, {"measurement": "IC50", "setting": "BB2R; [7]", "value": 0.213, "unit": "µM"}, {"measurement": "Inhibition of BA1-induced ERK tyrosine phosphorylation", "setting": "[3]", "value": "not inhibited"}, {"measurement": "IC50", "setting": "BRS-3 [2]; read-out: IC50, inhibition of specific 125I-BA1 binding, NCI-H1299-BRS-3 cells, 37°C, mean ± S.E. of 4 determinations", "value": "> 2", "unit": "µM"}]}
{"compound": "CNC(=O)[C@H](Cc1c[nH]c2ccccc12)NC(=O)[C@@H](CC(=O)NO)CC(C)C", "note": "[GM6001]", "values": [{"measurement": "Inhibition of the increase in EGFR tyrosine phosphorylation caused by BA1", "setting": "[1]; 10 μM, 100 nM BA1", "value": "inhibited"}]}
{"compound": "CC(C)[C@H](NC(=O)[C@H](C)NC(=O)[C@H](Cc1c[nH]c2ccccc12)NC(=O)[C@H](Cc1c[nH]cn1)NC(=O)CCc1ccccc1)C(=O)N[C@H](C)C(=O)N[C@@H](Cc1c[nH]cn1)C(=O)N1CCC[C@@H]1CN[C@@H](Cc1ccccc1)C(N)=O", "note": "[BW2258U89] (Hydrocinnamoyl-HWAV[dA]H-{dProψ(CH2NH)PheNH2}; N-terminus and C-terminus assumed)", "values": [{"measurement": "Effect on NCI-H1299-BRS-3 cellular proliferation", "setting": "NCI-H1299-BRS-3 cells", "value": "little effect"}, {"measurement": "IC50", "setting": "BB1R", "value": 4.9, "unit": "µM"}, {"measurement": "IC50", "setting": "BRS-3 [4]; [6]", "value": 6.82, "unit": "µM"}, {"measurement": "IC50", "setting": "BB2R; [7]", "value": 0.0002, "unit": "µM"}, {"measurement": "Inhibition of BA1-induced ERK tyrosine phosphorylation", "setting": "[3]", "value": "not inhibited"}]}
{"compound": "CCCC[C@H](NC(=O)[C@H](Cc1ccccc1)NC(=O)[C@H](Cc1c[nH]cn1)NC(=O)C[C@@H](NC(=O)[C@@H](NC(=O)[C@H](C)NC(=O)[C@H](Cc1c[nH]c2ccccc12)NC(=O)[C@H](CCC(N)=O)NC(=O)[C@H](N)Cc1ccc(O)cc1)C(C)C)c1ccc(Cl)cc1)C(N)=O", "note": "[BA3, (DTyr^6, R-Apa^11,4-Cl,Phe^13, Nle^14)bombesin^6-14] (H-[dY]QWAV[X1]HF[Nle]-NH2; N-terminus and C-terminus assumed)", "values": [{"measurement": "EGFR tyrosine phosphorylation (transactivation)", "setting": "[1]; 100 nM, NCI-H1299-BRS-3 cells", "value": "increased"}, {"measurement": "Selectivity for hBRS-3 over hNMBR or hGRPR", "setting": "BRS-3 [4]", "value": "over 60 fold"}]}
